Measured values: ChEMBL document CHEMBL3259818, “Tomensides A-D, new antiproliferative phenylpropanoid sucrose esters from Prunus tomentosa leaves” (Bioorg Med Chem Lett, 2014)

Experiments:
Assay type in all cases: functional, cell-based
HT-29 = test: Cytotoxicity against human HT-29 cells after 2 days by MTT assay; details: HT-29, 48 h
Method in brief: (§1)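 Cells grown in RPMI-1640 and seeded in 96-well plates for 4 h before sample addition. Test samples were tested at four concentrations, with 37 °C incubation for 2 days. MTT solution (5 mg/mL) was then added for a further 4 h. Formazan was dissolved in 10% SDS in 0.01 M HCl and absorbance read at 550 nm. IC50 determined; 5-fluorouracil served as positive control.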

HeLa = test: Cytotoxicity against human HeLa cells after 2 days by MTT assay; details: 48 h; method in brief: as §1
A549 = test: Cytotoxicity against human A549 cells after 2 days by MTT assay; details: A549, 48 h; method in brief: as §1
MCF7 = test: Cytotoxicity against human MCF7 cells after 2 days by MTT assay; details: MCF7, 48 h; method in brief: as §1

SMILES	IC50 (HT-29) [nM]	IC50 (HeLa) [nM]	IC50 (A549) [nM]	IC50 (MCF7) [nM]
COc1cc(/C=C/C(=O)O[C@H]2[C@H](O)[C@@H](CO)O[C@@]2(COC(C)=O)O[C@H]2O[C@H](COC(C)=O)[C@@H](O)[C@H](O)[C@H]2OC(C)=O)ccc1O	460	1090	450	770
CC(=O)OC[C@H]1O[C@H](O[C@]2(COC(C)=O)O[C@H](CO)[C@@H](OC(C)=O)[C@@H]2OC(=O)/C=C/c2ccc(O)cc2)[C@H](O)[C@@H](O)[C@@H]1O	180	110	290	620
CC(=O)OC[C@H]1O[C@H](O[C@]2(COC(C)=O)O[C@H](CO)[C@@H](O)[C@@H]2OC(=O)/C=C/c2ccc(O)cc2)[C@H](O)[C@@H](O)[C@@H]1OC(C)=O	1480	970	490	1220
CC(=O)OC[C@H]1O[C@H](O[C@]2(CO)O[C@H](CO)[C@@H](O)[C@@H]2OC(=O)/C=C/c2ccc(O)cc2)[C@H](O)[C@@H](OC(C)=O)[C@@H]1OC(C)=O	2780	3800	1470	2930
CC(=O)OC[C@H]1O[C@H](O[C@]2(CO)O[C@H](CO)[C@@H](O)[C@@H]2OC(=O)/C=C/c2ccc(O)cc2)[C@H](OC(C)=O)[C@@H](OC(C)=O)[C@@H]1O	2450	4320	1120	980
O=c1[nH]cc(F)c(=O)[nH]1 [FLUOROURACIL]	17200			
CC(=O)OC[C@H]1O[C@H](O[C@]2(COC(C)=O)O[C@H](CO)[C@@H](O)[C@@H]2OC(=O)/C=C/c2ccc(O)cc2)[C@H](O)[C@@H](OC(C)=O)[C@@H]1O	2100	1330	2560	1440
CC(=O)OC[C@H]1O[C@H](O[C@]2(COC(C)=O)O[C@H](CO)[C@@H](O)[C@@H]2OC(=O)/C=C/c2ccc(O)cc2)[C@H](OC(C)=O)[C@@H](O)[C@@H]1O	3960	2490	3200	3440
